Rpn11 block = Rpn11 (PSMD14) deubiquitinase inhibitors, primary screen, biochemical, fluorescence polarization, uHTS; 26S proteasome non-ATPase regulatory subunit 14 (Homo sapiens), O00487; human 26S proteasome, Ub4-pepOG fluorescence polarization; 20S core pre-blocked with epoxomicin; calls only at 20 µM; 360,000 tested, 0.59% active; AID 588493, 2011;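 active = inhibition at 20 µM, scaled to each plate's controls, above about 33%, limit read from the data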
Target sequence (O00487 whole entry, looked up): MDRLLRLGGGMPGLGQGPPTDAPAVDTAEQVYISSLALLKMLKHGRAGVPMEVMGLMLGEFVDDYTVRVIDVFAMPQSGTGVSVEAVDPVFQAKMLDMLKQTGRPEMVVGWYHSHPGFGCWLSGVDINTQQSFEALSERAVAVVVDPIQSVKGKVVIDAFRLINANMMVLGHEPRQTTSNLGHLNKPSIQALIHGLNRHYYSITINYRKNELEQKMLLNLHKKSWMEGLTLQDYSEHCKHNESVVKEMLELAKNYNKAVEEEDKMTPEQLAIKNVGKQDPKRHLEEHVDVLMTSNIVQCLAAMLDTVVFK
CRFR2-BP ag = agonists of CRF-BP/CRF-R2 complex, primary screen, cell-based, HEK293, calcium dye fluorescence, uHTS; calcium dye fluorescence (FLIPR); percent of saturating CRF peptide response; activation, % at 13.2 µM; 350,000 tested, 0.46% active; AID 588473, 2011; CRF-binding protein / CRF receptor 2 complex (human);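 active = activation of at least 50%, plus an integration ratio under a set limit after plate pattern correction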;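 also: plate controls were neutral control wells without compound for no effect and CRF at EC100 for full effect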
CSN inh = inhibitors of CSN-mediated cullin deneddylation, primary screen, biochemical, fluorescence polarization, uHTS; COP9 signalosome complex subunit 5 (Homo sapiens), Q92905; Purified CSN, SCF-Nedd8-OG deneddylation; inhibition, % at 12.5 µM; 360,000 tested, 0.38% active; AID 651999, 2013;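 active = pattern-corrected inhibition above about 35%, with an unprinted fluorescence ratio check between 0.5 and 1.5, limit read from the data, passing the limit was not always enough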;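 also: 0% = enzyme with substrate and 100% = substrate without enzyme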
Target sequence (Q92905 whole entry, looked up, one chain of several): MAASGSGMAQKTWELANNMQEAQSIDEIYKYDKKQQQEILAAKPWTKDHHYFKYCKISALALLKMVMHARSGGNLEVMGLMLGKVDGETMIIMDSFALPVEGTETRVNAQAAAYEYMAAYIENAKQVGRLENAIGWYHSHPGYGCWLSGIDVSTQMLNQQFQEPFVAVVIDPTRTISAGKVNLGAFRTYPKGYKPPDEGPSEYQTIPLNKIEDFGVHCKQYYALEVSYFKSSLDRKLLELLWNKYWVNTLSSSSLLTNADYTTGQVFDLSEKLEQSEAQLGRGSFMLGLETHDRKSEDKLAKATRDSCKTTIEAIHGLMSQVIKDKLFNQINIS
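assay system = purified human Csn5 enzyme expressed in HEK293T cells | amount = 0.24 nM enzyme | buffer or medium = Tris/NaCl/DTT buffer, pH 7.5 | reagent = 10 nM SCFSkp2-Nedd8OG | compound = one concentration, 12.5 µM, 0.25% DMSO | times = 90 min reaction at room temperature | signal = FP | read-out basis = % inhibition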
TPT1 inhibitor = Candida albicans TPT1 enzyme inhibitors, primary screen, biochemical, fluorescence polarization | inhibition, % at 5 µM | recombinant caTPT1, FP RNA substrate dephosphorylation | AID 1962, 2009 | 300,000 tested, 0.81% active;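 active = inhibition above the mean of all tested compounds plus 3 SD, set per screening campaign, cut at about 24% in these data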;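 also: plate controls were DMSO alone for no effect and ferristatin control at 100 nM for full effect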
CRFR2-BP antag = antagonists of CRF-BP/CRF-R2 complex, primary screen, cell-based, HEK293, calcium dye fluorescence, uHTS; CRF-induced calcium fluorescence; inhibition, % at 11.8 µM; 350,000 tested, 0.59% active; AID 588475, 2011;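 active = inhibition of the ligand-induced calcium signal above about 50% at the single tested concentration, limit read from the data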
HNF4A DNA FP = change in binding of human HNF4A to DNA, primary screen, biochemical, fluorescence polarization, FITC-DNA; Hepatocyte nuclear factor 4-alpha (Homo sapiens), P41235; 1 h; activity change, % at 10 µM; 360,000 tested, 0.3% active; in the data active = activity change above about 30%, passing the limit was not always enough
An asterisk follows results filed as active. Sampled rows, rich in hits. Any-hit rate of the full collection: about 2.3%.

Screening Cc1ccc(-c2c[n+](CC(=O)Nc3nc(-c4ccc(F)cc4)cs3)c3n2CCC3)cc1 returned Rpn11 block inactive, CRFR2-BP ag -0.8, CSN inh -4.6, TPT1 inhibitor -1.3, CRFR2-BP antag 62.8* and HNF4A DNA FP 1.9.
Screening O=C(Nc1nc(-c2ccccc2)cs1)c1ccccc1NS(=O)(=O)c1ccc(F)cc1 returned Rpn11 block inactive, CRFR2-BP ag 65.3*, CSN inh -0.7, TPT1 inhibitor -1.6, CRFR2-BP antag 101.1* and HNF4A DNA FP -4.2.
Screening O=C(CSc1nc2ccccc2c(=O)[nH]1)c1cccs1 returned Rpn11 block inactive, CRFR2-BP ag 0.3, CSN inh 0.5, TPT1 inhibitor -2.1, CRFR2-BP antag 18.6 and HNF4A DNA FP 2.0.
For COc1ccc(NC(=O)Nc2ccc3c(c2)OCO3)c(C)c1 the results were Rpn11 block inactive, CRFR2-BP ag -1.3, CSN inh 4.2, TPT1 inhibitor -2.3, CRFR2-BP antag 53.2* and HNF4A DNA FP -0.8.
For COc1ccc(N2CCN(C(CNC(=O)C(=O)NCCC3=CCCCC3)c3ccco3)CC2)cc1 (stereo not given) the results were Rpn11 block inactive, CRFR2-BP ag -0.1, CSN inh -7.5, TPT1 inhibitor 1.0, CRFR2-BP antag 1.9 and HNF4A DNA FP 2.4.
Screening COc1ccc(/C=C/C(=O)OCC(=O)Nc2ccc(N3CCOCC3)cc2)cc1 returned Rpn11 block inactive, CRFR2-BP ag 0.6, CSN inh -0.7, TPT1 inhibitor 3.6, CRFR2-BP antag -3.1 and HNF4A DNA FP 0.8.
For Cc1ccc(C(=O)O)cc1N1C(=O)c2cccc3c([N+](=O)[O-])ccc(c23)C1=O the results were Rpn11 block inactive, CRFR2-BP ag 5.6, CSN inh 12.9, TPT1 inhibitor -12.4, CRFR2-BP antag -3.7 and HNF4A DNA FP -33.0.
Screening CCC(/C=C1\Sc2ccc(OC)cc2N1CC)=C\c1sc2ccc(OC)cc2[n+]1CCCS(=O)(=O)[O-] returned Rpn11 block inactive, CRFR2-BP ag 0.2, CSN inh 0.4, TPT1 inhibitor 3.3, CRFR2-BP antag 24.8 and HNF4A DNA FP 5.7.
Screening Cc1ccc(-n2c(O)c(C=Nc3ccccc3-c3n[nH]c(=S)[nH]c3=O)c3ccccc3c2=O)c(C)c1 returned Rpn11 block inactive, CRFR2-BP ag -0.7, CSN inh 1.0, TPT1 inhibitor -5.3, CRFR2-BP antag 53.0* and HNF4A DNA FP -1.3.
For CC(=O)c1c(C)[nH]c(C(=O)N2CC(C)CC(C)C2)c1C (stereo not given) the results were Rpn11 block inactive, CRFR2-BP ag -1.2, CSN inh -4.2, TPT1 inhibitor -3.4, CRFR2-BP antag 14.2 and HNF4A DNA FP 0.2.
Screening Cn1ccc(C(=O)Nc2sc3c(c2C(N)=O)CCCCC3)n1 returned Rpn11 block inactive, CRFR2-BP ag 0.2, CSN inh 3.8, TPT1 inhibitor 2.4, CRFR2-BP antag 78.3* and HNF4A DNA FP -0.7.
For Oc1ccccc1OCc1nc2ccccc2s1 the results were Rpn11 block inactive, CRFR2-BP ag -2.0, CSN inh 4.5, TPT1 inhibitor 1.3, CRFR2-BP antag 10.1 and HNF4A DNA FP -1.5.
Screening Cc1nc(CNS(=O)(=O)c2cccc(F)c2)cs1 returned Rpn11 block inactive, CRFR2-BP ag 0.7, CSN inh -2.3, TPT1 inhibitor -0.3, CRFR2-BP antag -6.2 and HNF4A DNA FP -3.5.
Cc1ccccc1CNCc1ccc2c(c1)OCO2 was read as Rpn11 block inactive, CRFR2-BP ag -4.7, CSN inh -0.6, CRFR2-BP antag -12.5 and HNF4A DNA FP -1.4.
For O=C(Nc1cccc(S(=O)(=O)c2cccc(NC(=O)c3ccco3)c2)c1)c1ccco1 the results were Rpn11 block inactive, CRFR2-BP ag 1.4, CSN inh -1.1, TPT1 inhibitor 1.1, CRFR2-BP antag -16.3 and HNF4A DNA FP -1.2.
CN1Cc2c(N3CCOCC3)nc(SCc3ccccc3)c(C#N)c2CC1(C)C was read as Rpn11 block inactive, CRFR2-BP ag 64.0*, CSN inh -40.9, TPT1 inhibitor -4.6, CRFR2-BP antag -74.9 and HNF4A DNA FP -3.6.
For Cc1cccc(NC(=O)CNC(=O)c2ccc(S(=O)(=O)NCc3ccco3)cc2)c1C the results were Rpn11 block inactive, CRFR2-BP ag -0.6, CSN inh -1.0, CRFR2-BP antag 0.8 and HNF4A DNA FP 1.2.
COc1ccc(/C=C/c2c([N+](=O)[O-])c(=O)n(C)c(=O)n2C)cc1O was read as Rpn11 block inactive, CRFR2-BP ag 0.8, CSN inh 3.1, TPT1 inhibitor 2.2, CRFR2-BP antag 52.1* and HNF4A DNA FP -1.0.
Cn1c(=O)oc2cc(S(=O)(=O)N3CCCC(C(=O)Nc4ccc5c(c4)OCCO5)C3)ccc21 (stereo not given) was read as Rpn11 block inactive, CRFR2-BP ag 2.6, CSN inh 8.4, TPT1 inhibitor -2.3, CRFR2-BP antag 3.4 and HNF4A DNA FP -10.4.
O=C(c1ccc(N2CCNCC2)cc1)c1cccnc1 was read as Rpn11 block inactive, CRFR2-BP ag -2.8, CSN inh -1.0, TPT1 inhibitor 0.7, CRFR2-BP antag 61.8* and HNF4A DNA FP 1.4.
Oc1ccc(O)c(Cc2nc3ccccc3s2)c1 was read as Rpn11 block inactive, CRFR2-BP ag -0.5, CSN inh -11.0, TPT1 inhibitor -0.9, CRFR2-BP antag 53.2* and HNF4A DNA FP -3.1.
CNc1nc(-c2c(C)[nH]c3ccc(OC)cc23)cs1 was read as Rpn11 block inactive, CRFR2-BP ag 8.4, CSN inh 4.6, TPT1 inhibitor -1.7, CRFR2-BP antag 87.9* and HNF4A DNA FP 0.4.
O=C(Nc1ccccc1)Nc1cccc2ccccc12 was read as Rpn11 block inactive, CRFR2-BP ag -3.6, CSN inh -1.0, TPT1 inhibitor 1.1, CRFR2-BP antag 16.5 and HNF4A DNA FP -1.0.
Screening O=c1[nH]c2ccccc2c(O)c1O returned Rpn11 block inactive, CRFR2-BP ag -0.5, CSN inh 5.3, TPT1 inhibitor -1.0, CRFR2-BP antag 97.2* and HNF4A DNA FP -1.2.
CC(C)(C)OC(=O)N1CCN(c2ccc(CNC(=O)c3ccc(Cl)cc3)cc2)CC1 was read as Rpn11 block inactive, CRFR2-BP ag 1.6, CSN inh 4.3, TPT1 inhibitor -0.6, CRFR2-BP antag 50.1* and HNF4A DNA FP 0.6.
For COc1ccc(OC(C)C(=O)NCC2CCCO2)cc1 (stereo not given) the results were Rpn11 block inactive, CRFR2-BP ag 0.6, CSN inh 1.0, TPT1 inhibitor 0.8, CRFR2-BP antag -4.2 and HNF4A DNA FP 2.5.
